Measurements taken from ChEMBL document CHEMBL4257546, “Discovery of new FXR agonists based on 6-ECDCA binding properties by virtual screening and molecular docking” (Medchemcomm, 2018).
Activity calls are given as the source filed them.

Tests used:
[1] = test system: HEK293; experiment: Effect on renilla luciferase expression in HEK293 cells at 100 uM after 18 hrs by dual-glo luciferase reporter gene assay; assay type: ADME, cell-based; conditions: human, hek293, 18 h
Method in brief: (§1)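 HEK293 in DMEM with 10% FBS, 37 °C, 5% CO2; calcium phosphate co-transfection in serum-free medium with TK-FXRE-luc reporter (50 ng), Renilla vector (20 ng) and full-length FXR plasmid (30 ng) per well. Compounds added 6 h post-transfection, cells harvested 18 h later; Renilla luminescence (Dual-Glo) monitored as the cell-status control over 0.1–250 μM.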

[2] = target: T1, Bile acid receptor (Homo sapiens) (UniProt Q96RI1); experiment: Transactivation of full-length FXR (unknown origin) expressed in HEK293 cells at 100 uM after 18 hrs by dual-glo luciferase reporter gene assay relative to CDCA; assay type: cell-based
T1 sequence (whole entry): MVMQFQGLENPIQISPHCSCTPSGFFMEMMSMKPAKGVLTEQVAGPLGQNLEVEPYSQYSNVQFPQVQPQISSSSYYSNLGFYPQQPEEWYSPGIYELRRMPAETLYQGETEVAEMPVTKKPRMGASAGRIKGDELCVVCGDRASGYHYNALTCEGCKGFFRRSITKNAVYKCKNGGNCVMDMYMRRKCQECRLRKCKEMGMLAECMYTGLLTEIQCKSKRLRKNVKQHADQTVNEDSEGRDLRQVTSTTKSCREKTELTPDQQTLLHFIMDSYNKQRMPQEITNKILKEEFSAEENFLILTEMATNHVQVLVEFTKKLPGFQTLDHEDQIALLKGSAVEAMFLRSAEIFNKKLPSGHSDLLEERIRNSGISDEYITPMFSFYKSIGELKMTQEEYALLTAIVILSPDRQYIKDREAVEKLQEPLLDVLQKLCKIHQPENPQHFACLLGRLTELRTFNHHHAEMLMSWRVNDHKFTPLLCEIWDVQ
Method in brief: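 HEK293 cells co-transfected by calcium phosphate with full-length FXR expression plasmid, FXRE-driven firefly luciferase reporter and Renilla normalization vector. Compound added at 100 μM 6 h after transfection; dual luciferase read 18 h later. Firefly normalized to Renilla, expressed as fold activation over untreated cells, then as percent of maximal fold induction by CDCA. At least two separate experiments, triplicate assays.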

[3] = target: T2, Bile acid receptor (Homo sapiens, UniProt Q96RI1); experiment: Transactivation of full-length FXR (unknown origin) expressed in HEK293 cells after 18 hrs by dual-glo luciferase reporter gene assay; assay type: cell-based
T2 sequence (Q96RI1 whole entry): T1 sequence (whole entry)

[4] = test system: HEK293; experiment: Cytotoxicity against HEK293 cells assessed as effect on renilla luciferase expression at 0.1 to 250 uM after 18 hrs by dual-glo luciferase reporter gene expression; assay type: cell-based; conditions: human, hek293, 18 h; method in brief: as §1

Activity [2] | EC50 [3] [µM] | Efficacy [2] [%] | SMILES | Activity [1] | Activity [4]
inactive | – | – | COc1ccc(Nc2ccc(NC(=O)c3ccccc3NS(=O)(=O)c3cc(C)ccc3C)cc2)cc1 | Non-Toxic | –
inactive | – | – | CNC(=O)C1CN(CC(=O)Nc2cc(C)c(Cl)cc2OC)c2ccccc2O1 (stereo unspecified) | Non-Toxic | –
inactive | – | – | COC(=O)/C=C/c1ccc(OCC(=O)NC2c3ccccc3-c3ccccc32)c(OC)c1 | Non-Toxic | –
inactive | – | – | CC(NS(=O)(=O)c1ccccc1F)C(=O)Cc1nc2ccccc2[nH]1 (stereo unspecified) | Non-Toxic | –
inactive | – | – | O=C(Nc1ccc(N2CCOCC2)cc1)c1ccccc1SC1CCS(=O)(=O)C1 (stereo unspecified) | Non-Toxic | –
inactive | – | – | O=C(Nc1ccccc1)Nc1ccccc1NS(=O)(=O)c1ccccc1 | Non-Toxic | –
inactive | – | – | NC(=O)CSc1ccccc1NCC(=O)Nc1ccc(Cl)cc1Cl | Non-Toxic | –
inactive | – | – | Cc1cc(/N=N/Cc2ccccc2)nc(NS(=O)(=O)c2ccccc2Cl)n1 | Non-Toxic | –
inactive | – | – | O=C(COc1ccccc1Cl)NNC(=O)c1cccc(NS(=O)(=O)c2ccc3c(c2)OCCCO3)c1 | Non-Toxic | –
inactive | – | – | COc1ccc(CN(C)C(=O)c2c[nH]c3ccccc23)cc1F | Non-Toxic | –
inactive | – | – | NC(=O)CSc1ccccc1NC(=O)Nc1ccc(Cl)c(Cl)c1 | Non-Toxic | –
– | 4.33 | 120 | COc1cc([N+](=O)[O-])ccc1NC(=O)CNc1ccccc1N1CCCC1=O | Non-Toxic | Non-Toxic

Further lines, the molecule ahead of its results:

SMILES | Activity [2] | EC50 [3] [µM] | Efficacy [2] [%] | Activity [1] | Activity [4]
O=C(CN(Cc1ccc2c(c1)OCO2)C1CCCC1)Nc1cccc2ccccc12 | inactive | – | – | Non-Toxic | –
Nc1nc(CSc2nnnn2Cc2ccccc2)nc(Nc2ccccc2)n1 | inactive | – | – | Non-Toxic | –
O=C(CN1CC(C(=O)N2CCCCC2)Oc2ccccc21)NC(=O)NCc1ccco1 (stereo unspecified) | inactive | – | – | Non-Toxic | –
Cc1nn(-c2ccccc2)c(N)c1C(O)(CC(=O)C(F)(F)F)C(F)(F)F (stereo unspecified) | inactive | – | – | Non-Toxic | –
CC(Sc1nnc(C2CCCC2)[nH]1)C(=O)Nc1sccc1C(N)=O (stereo unspecified) | inactive | – | – | Non-Toxic | –
CN(Cc1ccc(N2CCCCC2)cc1)C(=O)c1n[nH]c(=O)c2ccccc12 | – | 14.4 | 60.3 | Non-Toxic | Non-Toxic
CCn1c(CNc2ccc(Cl)cc2)nnc1SCC(=O)NNC(=O)c1ccc(Cl)cc1 | inactive | – | – | Non-Toxic | –
Cc1ccc([N+](=O)[O-])cc1NCC(=O)Nc1cc(C(F)(F)F)ccc1-n1cncn1 | inactive | – | – | Non-Toxic | –
O=C(O)c1ccccc1-c1ccccc1C(=O)N1CCN(Cc2ccc3c(c2)OCO3)CC1 | – | 5.99 | 55.1 | Non-Toxic | Non-Toxic
CCOC(=O)CC(c1ccc(F)cc1)C1CCN(C(=O)c2ccc([N+](=O)[O-])o2)CC1 (stereo unspecified) | inactive | – | – | Non-Toxic | –
CC1(CSc2cccc(C(=O)NCc3cccs3)c2)NC(=O)NC1=O (stereo unspecified) | inactive | – | – | Non-Toxic | –
CS(=O)(=O)N1CCC(NC(=O)CC(NC(N)=O)c2ccccc2F)CC1 (stereo unspecified) | inactive | – | – | Non-Toxic | –
Cc1cc(CNC(=O)c2ccccc2SC2CCS(=O)(=O)C2)ccc1F (stereo unspecified) | inactive | – | – | Non-Toxic | –
